Assay [1] has as its system Rattus norvegicus. Put plainly: In vivo inhibition of passive cutaneous anaphylaxis in rats when administered i.p. The class given is functional. As to conditions: ip, read-out: ID50 (the source's name). In short, it runs like this: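 Adult male Charles River rats (140-160 g, six per group) were sensitized intradermally at two sites with rat serum containing reaginic antibodies to chicken ovalbumin. After 48 h they were challenged iv with 10 mg/kg ovalbumin in 1% Evans blue. Compound was given ip 15 min before challenge. Bluing area was measured 30 min later, and percent inhibition was calculated. ID50 was read graphically from the dose-response curve.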

The test system of assay [2] is Rattus norvegicus. Kind of assay: In vivo inhibition of passive cutaneous anaphylaxis in rats when administered i.v. The assay is classed as functional. As to conditions: iv, read-out: ID50 (the source's name). In short, it runs like this: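 Rats (adult male Charles River, 140-160 g, six per group) were sensitized intradermally at two sites with reaginic rat antiserum to chicken ovalbumin. After 48 h, compound at 30, 10 or 3 mg/kg iv was given simultaneously with the iv challenge of 10 mg/kg ovalbumin in 1% Evans blue. Dermal bluing area was measured at 30 min, and percent inhibition was calculated. ID50 was taken graphically from the dose-response curve.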

For the compound `CC1Sc2ccccc2-c2oc(C(=O)O)cc(=O)c21.NCCO` (stereo not drawn), the results for the ED50 in the assay with Rattus norvegicus [1] and in the assay with Rattus norvegicus [2] were 29 mg/kg and 8.4 mg/kg, respectively.
For `CCCCc1ccc2c(c1)-c1nc(C(=O)O)cc(O)c1CS2.NCCO`, in that order: 20 mg/kg and 12 mg/kg.
Taken in the same sequence, the figures for `O=c1c(CO)coc2c1CSc1ccccc1-2` were > 30 mg/kg and > 30 mg/kg.
As for `Cc1ccc2c(c1)-c1oc(C(=O)O)cc(=O)c1CS2.NCCO`, the ED50 was > 30 mg/kg with Rattus norvegicus [1] and 19 mg/kg in the assay on Rattus norvegicus [2].
In the case of `O=c1c(CO)coc2c1COc1ccccc1-2`, the ED50 in the assay on Rattus norvegicus [1] worked out at 23 mg/kg.
`Cc1c(-c2nn[nH]n2)oc2c(c1=O)CS(=O)(=O)c1ccccc1-2`: in the assay on Rattus norvegicus [1], the ED50 turned out to be 100 mg/kg.
With `CCC(C)c1ccc2c(c1)-c1oc(C(=O)O)cc(=O)c1CS2.NCCO` (stereo not drawn), the ED50 was > 30 mg/kg in the assay on Rattus norvegicus [1] and 25 mg/kg with Rattus norvegicus [2].
For `NCCO.O=C(O)c1cc(=O)c2c(o1)-c1cc(Cl)ccc1SC2`, the ED50 in the assay on Rattus norvegicus [1] was > 100 mg/kg; in the assay with Rattus norvegicus [2], 28 mg/kg.
For the compound `NCCO.O=C(O)c1cc(=O)c2c(o1)-c1ccccc1SC2`, the ED50 in the assay with Rattus norvegicus [1] was > 100 mg/kg; in the assay with Rattus norvegicus [2], 25 mg/kg.
As to `NCCO.O=C(O)c1cc(O)c2c(n1)-c1ccccc1SC2`, the ED50 with Rattus norvegicus [1] is > 30 mg/kg; with Rattus norvegicus [2], 5.3 mg/kg.
Taken in the same sequence, the figures for `NCCO.O=C(O)c1cc(=O)c2c(o1)-c1ccccc1S(=O)(=O)C2` were > 100 mg/kg and > 30 mg/kg.
Taken in the same sequence, the figures for `Cc1ccc(Cl)c2c1SCc1c(O)cc(C(=O)O)nc1-2.NCCO` were > 30 mg/kg and > 30 mg/kg.
For `CCC(C)c1ccc2c(c1)-c1nc(C(=O)O)cc(O)c1CS2.NCCO` (stereo not drawn), in that order: 27 mg/kg and 8.2 mg/kg.
Regarding `CCCCc1ccc2c(c1)-c1oc(C(=O)O)cc(=O)c1CS2.NCCO`, the ED50 in the assay with Rattus norvegicus [1] is > 30 mg/kg; in the assay on Rattus norvegicus [2], 19 mg/kg.
For `Cc1ccc2c(c1)-c1nc(C(=O)O)cc(O)c1CS2.NCCO`, in that order: 34 mg/kg and 6.9 mg/kg.
For `NCCO.O=C(O)c1cc(O)c2c(n1)-c1cc(Cl)ccc1SC2`, in that order: 33 mg/kg and 3.3 mg/kg.
Consider `CCC(C)c1ccc2c(c1)-c1nc(C(=O)O)cc(O)c1CS2(=O)=O` (stereo not drawn), for which the ED50 with Rattus norvegicus [1] and with Rattus norvegicus [2] was > 30 mg/kg throughout.
On to `Cc1c(-c2nn[nH]n2)oc2c(c1=O)CSc1ccccc1-2`, for which the ED50 in the assay with Rattus norvegicus [1] was > 30 mg/kg.
Turning to `Cc1ccc(Cl)c2c1SCc1c-2oc(C(=O)O)cc1=O.NCCO`, the ED50 with Rattus norvegicus [1] is > 100 mg/kg; with Rattus norvegicus [2], 30 mg/kg.
In the case of `O=C([O-])c1cc(=O)c2c(o1)-c1ccccc1OC2.[K+]`, in the assay on Rattus norvegicus [2], the ED50 turned out to be 12 mg/kg.
For the compound `O=C([O-])c1cc(=O)c2c(OCC(O)COc3cccc4oc(C(=O)[O-])cc(=O)c34)cccc2o1.[Na+].[Na+]` [CROMOLYN SODIUM], the figures for the ED50 in the assay with Rattus norvegicus [1] and in the assay on Rattus norvegicus [2] were 16.6 mg/kg and 1 mg/kg, respectively.
